Results reported in ChEMBL document CHEMBL5136958, “The development of HEC-866 and its analogues for the treatment of idiopathic pulmonary fibrosis” (RSC Med Chem, 2021).
Active and inactive are the calls of the source. No cut-off for these calls is given here.

Columns and labels:
[1] = Tmax in Sprague-Dawley rat model of bleomycin-induced pulmonary fibrosis at 5 mg/kg, po by LC-MS/MS analysis; assay type: ADME, organism-based; conditions: in vivo
How it was run: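 Male Sprague-Dawley rats with induced pulmonary fibrosis were dosed 2.0 mg kg⁻¹ i.v. or 5.0 mg kg⁻¹ p.o. Plasma was stored at -70 °C, and the supernatant was analysed by LC-MS/MS.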

[2] = Half life in cynomolgus monkey at 5 mg/kg, po by LC-MS/MS analysis; assay type: ADME, organism-based, Macaca fascicularis; conditions: in vivo
[3] = Half life in cynomolgus monkey at 1 mg/kg, iv by LC-MS/MS analysis; assay type: ADME, organism-based, Macaca fascicularis; conditions: in vivo
[4] = Mutagenecity in Salmonella typhimurium TA100 at 7.8 to 1000 ug measured after 2 to 3 days by mini-Ames test; assay type: toxicity, Salmonella enterica subsp. enterica serovar Typhimurium; conditions: dose lower 7.8 µg, time lower 2 day, dose upper 1000 µg, time upper 3 day
How it was run: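 Bacterial reverse mutation assay scoring reverse gene mutations at the histidine locus in Salmonella typhimurium strains TA98 and TA100.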

[5] = Half life in dog at 1 mg/kg, iv by LC-MS/MS analysis; assay type: ADME, organism-based, Canis lupus familiaris; conditions: in vivo
Rattus norvegicus [6] = test: Antifibrotic activity against bleomycin-induced pulmonary fibrosis in Sprague-Dawley rat assessed as reduction in lung hydroxyproline content at 6 mg/kg, po administered daily for 1 to 14 days starting from post bleomycin stimulation; assay type: functional, organism-based; conditions: time 1-14 day
[7] = Cmax in dog at 5 mg/kg, po by LC-MS/MS analysis; assay type: ADME, organism-based, Canis lupus familiaris; design: dose 5 mg/kg, route po; conditions: in vivo
Rattus norvegicus [8] = test: Antifibrotic activity against bleomycin-induced pulmonary fibrosis in po dosed Sprague-Dawley rat assessed as reduction in histopathological changes administered daily for 1 to 14 days starting from post bleomycin stimulation by H and E staining based assay; assay type: functional, organism-based; conditions: dose 2-6 mg/kg, time 1-14 day, DDE = dose-dependent effect
How it was run: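 Bleomycin-induced lung fibrosis in SD rats; oral dosing daily from day 1 for 14 days; saline for sham and bleomycin groups; comparator 100 mg kg⁻¹ d, test doses 2 and 6 mg kg⁻¹ d; lung pathology assessed by HE histology.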

HFL1 [9] = test: Antifibrotic activity in TGF-beta1-induced HFL1 cell injury assessed as alpha-SMA expression at 5 uM measured after 48 hrs by Western blot analysis (reference value: 100%); assay type: functional, Homo sapiens
How it was run: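 HFL-1 cells stimulated with TGF-β1; α-SMA protein detected by Western blot with anti-α-SMA antibody, normalised to tubulin; mean of n = 3.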

[10] = Intrinsic clearance in dog liver microsomes by LC-MS/MS analysis; assay type: ADME, Canis lupus familiaris, Microsome; conditions: read-out: CLH
How it was run: (§1)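 Liver microsomes (human, monkey, dog, rat, mouse) incubated with test compound at 37 °C with NADPH cofactor; samples at 0, 5, 15, 30, 60 min for half-life and in vitro CLint.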

[11] = Volume of distribution at steady state in cynomolgus monkey at 1 mg/kg, iv by LC-MS/MS analysis; assay type: ADME, organism-based, Macaca fascicularis; conditions: in vivo, read-out: Vdss
[12] = Half life in mouse liver microsomes by LC-MS/MS analysis; assay type: ADME, Microsome; how it was run: as §1
[13] = AUClast in dog at 5 mg/kg, po by LC-MS/MS analysis; assay type: ADME, organism-based, Canis lupus familiaris; design: time 0 - last, dose 5 mg/kg, route po; conditions: in vivo
HFL1 [14] = test: Antifibrotic activity in TGF-beta1-induced HFL1 cell injury assessed as down regulation of collagen 1 mRNA expression at 0.625 to 10 uM measured after 24 hrs by RT-PCR analysis; assay type: functional, cell-based; conditions: Homo sapiens, dose 0.625-10 µM
How it was run: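 TGF-β1-induced HFL-1 cells treated 24 h (test range 0.625–10 μM; comparator 3 mM); collagen 1 and collagen 3 mRNA measured by RT-PCR; mean of n = 3.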

[15] = AUClast in Sprague-Dawley rat model of bleomycin-induced pulmonary fibrosis at 5 mg/kg, po by LC-MS/MS analysis; assay type: ADME, organism-based; design: time 0 - last, dose 5 mg/kg, route po; conditions: in vivo
How it was run: (§2)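 Male Sprague-Dawley rats with induced pulmonary fibrosis; single i.v. (2.0 mg kg⁻¹) or p.o. (5.0 mg kg⁻¹) administration. Plasma samples stored at −70 °C; the supernatant was analysed by LC-MS/MS for PK parameters.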

[16] = Intrinsic clearance in human liver microsomes by LC-MS/MS analysis; assay type: ADME, Microsome; conditions: read-out: CLH; how it was run: as §1
[17] = Clearance in Sprague-Dawley rat model of bleomycin-induced pulmonary fibrosis at 2 mg/kg, iv by LC-MS/MS analysis; assay type: ADME, organism-based; conditions: in vivo; how it was run: as §2

Cc1cc(=O)n(-c2ccc(N3CCC(Cc4ccc(Cl)c(F)c4)CC3)c(Cl)c2)c(C)n1
Tmax [1]: 1.7 h
half-life [2]: 14 h
half-life [3]: 16 h
Activity [4]: Non-Toxic
half-life [5]: 11 h
Activity (Rattus norvegicus [6]): Active
Cmax [7]: 628 ng/mL
Activity (Rattus norvegicus [8]): Dde
Activity (HFL1 [9]): 72.56%
CLint scaled [10]: 11.7 mL/min/kg
Vd [11]: 3.9 L/kg
half-life [12]: 1.18 h
AUC(0-t) [13]: 5910 ng·h/mL
Activity (HFL1 [14]): Active
AUC(0-t) [15]: 11200 ng·h/mL
CLint scaled [16]: 16.7 mL/min/kg
clearance [17]: 4.33 mL/min/kg
